Data taken from article PMC4765323 (Current topics in medicinal chemistry, 2009).
Numbering of substitutions follows the chain as printed.

Experiments:
M2-M5 mAChR = assay: functional mAChR selectivity, M2-M5 reported together; type: cell-based, rat
[1] = system: NMDAR currents in hippocampal CA1 pyramidal cells; type: cell-based
M1 mAChR (M1/CHO cells) = molecular target: T1, M1 mAChR (M1/CHO cells) (Rattus norvegicus, UniProt P08482); assay: functional cell-based calcium-mobilization assay, M1/CHO cell line; settings: read-out: M1 IC50
T1 sequence (P08482 1-460): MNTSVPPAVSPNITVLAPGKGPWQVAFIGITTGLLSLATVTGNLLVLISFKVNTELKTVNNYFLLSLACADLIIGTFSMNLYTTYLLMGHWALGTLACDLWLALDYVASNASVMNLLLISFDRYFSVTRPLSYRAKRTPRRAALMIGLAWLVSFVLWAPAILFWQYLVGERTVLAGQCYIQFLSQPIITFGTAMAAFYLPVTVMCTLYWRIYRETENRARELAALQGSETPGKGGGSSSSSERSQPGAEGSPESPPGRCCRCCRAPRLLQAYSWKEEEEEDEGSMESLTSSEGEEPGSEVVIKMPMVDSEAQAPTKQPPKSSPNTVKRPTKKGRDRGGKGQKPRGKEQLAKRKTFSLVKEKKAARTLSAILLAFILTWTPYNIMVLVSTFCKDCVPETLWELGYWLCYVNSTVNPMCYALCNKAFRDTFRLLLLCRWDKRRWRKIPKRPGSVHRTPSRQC
Procedure, shortened: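 Real-time calcium mobilisation in CHO cells expressing M1, with a Z' averaging 0.7. Primary hits from a single-pass library screen were retested in duplicate and counter-screened on mGluR4/CHO cells. IC50 values came from 10-point concentration-response curves run in triplicate, tested in parallel on M4/CHO cells.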

plasma:brain study = type: in vivo, Sprauge Dawley rat; settings: male rats, 10 mg/kg i.p.
M1 mAChR = molecular target: T2, M1 mAChR (Homo sapiens, UniProt P11229); assay: phosphoinositide; type: cell-based; settings: PI hydrolysis, ACh concentration-response curve
T2 sequence (P11229 1-460): T1 sequence (P08482 1-460) with V5A, S254T, S309P, K320R, G337A, V413I
Procedure, shortened: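 Phosphoinositide hydrolysis was driven by an ACh concentration-response curve, run with and without several test compound concentrations. Rightward shifts of the ACh curve were fitted by Schild analysis to give a Kd and a slope.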

[2] = system: pilocarpine-induced seizures; assay: pilocarpine-induced seizures in vivo; design: species or system mice; settings: pilocarpine 280 mg/kg
Y381A mutant M1 mAChR = molecular target: T3, Y381A mutant M1 mAChR (Homo sapiens, UniProt P11229, Y381A); assay: mutagenesis experiment, Y381A mutant M1; type: cell-based; settings: wherein ACh loses affinity
T3 sequence (P11229 1-460 Y381A): T1 sequence (P08482 1-460) with V5A, S254T, S309P, K320R, G337A, Y381A, V413I

M1 receptor versus M2-M5 = settings: reported for known antagonists, no reference given; cited from earlier work

**Q.** With O=C(CCNS(=O)(=O)c1cccc2nsnc12)N1CCN(c2ccncc2)CC1 [VU0255035] as the molecule, how does the “functional selectivity for M1 versus M2-M5” value (M2-M5 mAChR; functional) read?
**A.** > 75 fold

**Q.** What about the IC50 (M2-M5 mAChR; read-out: M2-M5 IC50, functional, one bound for all of M2-M5) of the same molecule?
**A.** > 10000 nM

**Q.** And the “inhibition of M2-M5” value (M2-M5 mAChR; up to 150 μM in some experiments, concentrations solubility limited)?
**A.** little inhibition

**Q.** And the “block of CCh-potentiated NMDA-evoked current” value ([1]; 10 μM CCh, 5 μM compound)?
**A.** completely blocked

**Q.** And the “effect of compound alone on NMDA-evoked current” value ([1]; compound alone, no CCh)?
**A.** no effect

**Q.** And the IC50 (M1 mAChR (M1/CHO cells))?
**A.** 130 nM

**Q.** And the BrainAUC/PlasmaAUC (plasma:brain study)?
**A.** 0.48

**Q.** What about the Schild slope (M1 mAChR) of the same molecule?
**A.** 0.90 ± 0.08

**Q.** And the seizure count ([2]; compound 10 mg/kg i.p.)?
**A.** statistically significant effect reducing seizure count

**Q.** What about the animals that died ([2]; compound 10 mg/kg i.p. after 40 minutes, 2/8 at 24 hours) of the same molecule?
**A.** 25%

**Q.** And the “antagonism of M1 mAChR responses in Y381A mutant” value (Y381A mutant M1 mAChR)?
**A.** right shifted

B1: MT7 (protein, UniProt Q8QGR0 22-86, looked up)
Muscarinic toxin 7: LTCVKSNSIWFPTSEDCPDGQNLCFKRWQYISPRMYDFTRGCAATCPKAEYRDVINCCGTDKCNK
**Q.** For B1, which “M1 selectivity versus M2-M5” value (M1 receptor versus M2-M5) is on record?
**A.** > 1,000 fold
